# NR2E3 ag-1 = NR2E3 (human) agonism; Q9Y5X4; inhibition of corepressor binding, % at 4.78 µM; GST-NR2E3/biotin-RetCOR TR-FRET, 1536-well; actives 0.12% (n = 320,000); AID 2300;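 active = percent inhibition above the cutoff of mean plus 3 SD of all tested compounds, set per screening campaign, cut at about 20% in these data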;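 also: 0% = DMSO wells and 100% = biotin wells as full block of FRET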
#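 Assay system: NR2E3–RetCOR corepressor complex. Quantity: 1.35 nM GST-NR2E3. Buffer or medium: pH 7.5 Tris-based buffer. Reagent: biotinylated RetCOR corepressor at 7 nM final. Schedule: 5 h at 4 °C. Detection: TR-FRET, emission read at 617 and 671 nm. Replicates: one well per compound, singlicate testing.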
# Rev-erbA mod = modulates human Rev-erb alpha binding to DNA | P20393 | Rev-erbα–FITC-DNA binding, fluorescence polarization, 90 min | activity, % at 10 µM | actives 0.79% (n = 370,000);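 active = activity above about 14%, limit read from the data; passing the limit was not always enough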;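 also: 0% = DMSO wells with 35 nM protein and 100% = DMSO wells with 750 nM protein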
# PKA-R1A act = activates the PKA-R1A holoenzyme complex | P00514+P68181 | PKA-R1A dissociation, Cy5-IP20 fluorescence polarization; scaled: DMSO 0%, 113 µM cGMP 100% | activation, % at 11.4 µM | actives 0.083% (n = 340,000);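 active = percent activation above the mean of all tested compounds plus 3 SD, cut at about 19% in these data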;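 also: higher means more PKAc released from R1A so a rise in polarization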
# PG9 binder = PG9 antibody binding by small molecule; TR-FRET gp120-PG9 antibody binding; inhibition, % at 6.7 µM; actives 0.43% (n = 360,000); AID 624416; in the data active = inhibition above about 8.5%
# PKA-R2B activ = PKA-R2B complex activation; actives 0.079% (n = 340,000); PKA-R2B holoenzyme dissociation, Cy5-IP20 fluorescence polarization; R2B truncated from residue 108, S112A mutant; 0% DMSO only, 100% 113 µM cGMP; activation, % at 11.4 µM;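 active = activation above a cutoff set at the mean over all compounds plus 3 SD, cut at about 18% in these data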;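 also: higher means more holoenzyme dissociation and a rise in polarization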
# Target sequence (P31323 whole entry, looked up, other chains not shown, the tested form may be a part): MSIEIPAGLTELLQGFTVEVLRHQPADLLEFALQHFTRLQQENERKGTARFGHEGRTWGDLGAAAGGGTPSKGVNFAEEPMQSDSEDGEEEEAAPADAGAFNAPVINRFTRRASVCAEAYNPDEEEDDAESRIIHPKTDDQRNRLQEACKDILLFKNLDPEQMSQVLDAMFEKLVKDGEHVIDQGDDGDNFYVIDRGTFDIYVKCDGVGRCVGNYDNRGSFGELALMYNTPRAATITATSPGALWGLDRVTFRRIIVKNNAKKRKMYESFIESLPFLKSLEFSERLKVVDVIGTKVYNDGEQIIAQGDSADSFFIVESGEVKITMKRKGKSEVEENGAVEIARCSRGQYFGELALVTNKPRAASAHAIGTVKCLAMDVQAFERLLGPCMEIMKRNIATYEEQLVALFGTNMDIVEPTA
# NR2E3 ag-2 = activates human NR2E3 receptor | Q9Y5X4 | CHO-S Gal4-NCOR/VP16-NR2E3 two-hybrid, luciferase | inhibition of corepressor binding, % at 3.98 µM | actives 0.35% (n = 360,000);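 active = inhibition above the mean of all tested compounds plus 3 SD, cut at about 70% in these data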;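 also: 0% = DMSO with NR2E3 transfected cells and 100% = cells lacking NR2E3 construct; higher means lower luciferase signal from less NR2E3 corepressor binding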
# Rev-erbA confirm = Rev-erb alpha (human) modulation, hit confirmation; AID 1259319; Rev-erb alpha FITC-DNA binding, fluorescence polarization, 90 min; activation, % at 25 µM; shares compounds with Rev-erbA mod; actives 61% (n = 3,000);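 active = activation at or above a set limit, or at least 3 SD above the negative control mean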;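 also: 0% = 35 nM protein with DMSO and 100% = 750 nM protein high control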
# RORg DNA counter = counter-screen for Rev-erb alpha modulators: RORgamma DNA binding | shares compounds with Rev-erbA mod | purified RORgamma protein-FITC-DNA binding, fluorescence polarization | IC50, µM | actives 8% (n = 910) | AID 1259320;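 active = Compounds whose fitted half-maximal concentration for disrupting protein-DNA binding is below 10 micromolar; the record names Rev-erb in its text, so the target is in doubt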
# Active calls of the source: *; i = inactive; . = no result shown; + = active, no number. This is a sample that favours compounds with a hit; in the whole collection about 1.6% have one here.
SMILES,NR2E3 ag-1,Rev-erbA mod,PKA-R1A act,PG9 binder,PKA-R2B activ,NR2E3 ag-2,Rev-erbA confirm,others
COC(=O)C1=CN(c2ccc(N3CCOCC3)cc2)C(N)=C(C#N)C1c1cccc(F)c1 (configuration not stated),.,24.0*,.,0.2,.,.,8.4,
COc1ccc(-n2cc(C(=O)c3cc4ccccc4oc3=O)c(C(C)=O)n2)cc1,-2.5,22.8*,-6.2,0.3,-7.4,6.0,9.4,
OCc1cn(-c2ccccc2)nc1-c1ccc(-c2nn(-c3ccccc3)cc2CO)cc1,-0.2,15.6*,-14.5,-2.3,-0.9,20.6,8.0,
O=C(Cc1sc(-c2ccccc2)nc1-c1ccccc1)Nc1ccc(Cl)cc1,-3.7,25.3*,7.0,-0.4,5.8,0.7,33.2*,RORg DNA counter=>40
O=C(Nc1nc2ccsc2c(=O)s1)c1ccc(Cl)cc1,-8.3,109.7*,-1.4,0.4,-7.2,-21.7,44.0*,RORg DNA counter=>40
C[N+]1(C)CCN(CC(O)(c2ccccc2)C2CCCCC2)CC1 (configuration not stated),.,2.7,.,.,.,.,.,
Cn1c(SCC(=O)Nc2ccccc2F)nnc1-c1cc2ccccc2o1,0.9,25.5*,-2.6,0.1,11.1,-4.8,15.7,
Cc1ccc(C2C(C(=O)c3cc4ccccc4o3)=C(O)C(=O)N2CCN2CCOCC2)o1 (configuration not stated),12.9,.,-9.2,1.7,-5.0,-7.2,.,
CN1C(=O)c2cccc3c(Cl)ccc(c23)C1=O,-0.4,4.5,-9.3,-0.8,-11.8,14.1,.,
N#Cc1ccc(-c2cccnc2)nc1SCC(=O)c1ccccc1,1.9,23.1*,1.9,-1.5,-6.5,-91.4,30.0*,
O=[N+]([O-])c1cncc2[nH]cnc12,.,0.0,.,.,.,.,.,
CCOC(=O)c1c(NC(=O)C2CCCO2)sc(C(=O)OC(C)(C)C)c1C (configuration not stated),-0.8,45.8*,1.3,1.3,10.7,-8.2,30.6*,
O=C(CSc1nc2ccccc2s1)CSc1nc2ccccc2s1,4.1,-1.8,-19.0,-2.5,-1.0,-43.6,.,
CCOC(=O)[C@]12CCCCC/C=C\1N(Cc1ccc(OC)cc1)C(=O)[C@H]2CC(=O)NCCCCc1ccccc1,.,-5.0,.,.,.,.,.,
COc1ccc2c(-c3ccccc3)cc(SCC(=O)N(C)C)nc2c1,1.7,1.4,-0.4,-1.6,-9.8,-8.9,.,
O=C(Nc1cc([N+](=O)[O-])ccc1O)NC1CCS(=O)(=O)C1 (configuration not stated),-0.6,15.8*,-8.2,-3.4,-0.9,4.1,14.7*,
Cc1cc(=O)n2c(sc3ccccc32)c1C#N,-3.0,38.8*,1.1,-2.8,-10.6,-3.8,20.7*,
CCN(CC)c1ccc(N=Nc2ncn[nH]2)cc1,-5.2,26.4*,.,-9.0,.,-114.4,26.5*,
O=C(O)c1cccc(NC(=O)c2ccccc2NC(=O)c2ccccc2F)c1,-2.6,-1.4,4.8,0.6,-3.1,4.1,.,
CCOC(=O)c1c(-c2ccc(-c3ccccc3)cc2)csc1NC(=O)c1cccc(N2C(=O)CCC2=O)c1,-1.6,42.6*,-13.4,-0.6,-6.3,-15.4,29.2*,
Cc1cccc2cc(C(c3nnnn3Cc3ccccc3)N3CCN(c4ccccc4)CC3)c(=O)[nH]c12 (configuration not stated),-5.2,185.0*,-2.5,-2.2,3.3,-20.5,142.6*,RORg DNA counter=>40
Cc1ccc(-c2csc3ncnc(SCC(=O)Nc4nnc(C)s4)c23)cc1,1.7,-3.1,-8.5,0.3,6.9,-8.6,.,
C=CCn1c(COc2ccc(C)cc2)nnc1SCc1ccc([N+](=O)[O-])cc1,.,-4.6,.,.,.,.,.,
COc1cccc(C(=O)N/N=c2/oc3ccccc3cc2C(N)=O)c1,-3.3,13.6*,-0.8,-4.5,4.7,13.1,0.0,
CC1Cc2ccccc2N1C(=O)CSc1nc2cc3c(cc2cc1C#N)OCO3 (configuration not stated),1.9,70.5*,-2.4,4.5,-13.8,-14.0,31.6*,
SMILES,NR2E3 ag-1,Rev-erbA mod,PKA-R1A act,PG9 binder,PKA-R2B activ,NR2E3 ag-2,Rev-erbA confirm,others
COc1cc(C(=O)Nc2nc(-c3ccc(Cl)cc3)c(C)s2)ccc1OCC(=O)Nc1ccc(F)cc1,-2.2,122.4*,-4.8,0.2,-0.5,-26.2,125.3*,RORg DNA counter=>40
CC(C)[C@@H]1OC(=O)[C@@H]2CCCN2C(=O)[C@H](C)OC(=O)[C@H](C)[C@@H](C(C)C)NC(=O)[C@@H]2CCCN2C(=O)[C@H]([C@H](C)Cc2ccccc2)NC(=O)[C@@H]2CCCN2C(=O)[C@@H](C(C)C)N(C)C1=O,.,-3.6,.,.,.,.,.,
CC(C)[C@H](NC(=O)[C@H](C)NC(=O)OC(C)(C)C)C(=O)N1CCC2CCN(Cc3ccccc3)CC21 (some centres not stated),.,-2.2,.,-1.2,.,.,.,
COc1ccc(-n2c(SCC(=O)NCCCSC)nnc2-c2ccncc2)cc1,.,1.0,.,.,.,.,.,
COC(=O)[C@H](C(C)C)N1Cc2nnn(Cc3ccc(C)cc3)c2-c2ccccc2S1(=O)=O,.,-1.3,.,.,.,.,.,
CCOc1ccc(S(=O)(=O)N(C)c2ccc(OCC(=O)Nc3nc(-c4cc(OC)ccc4OC)cs3)cc2)cc1,1.5,24.9*,-1.0,0.5,-1.3,14.0,30.1*,
Cc1ccccc1OCC(=O)Nc1ccccc1N1CCCCC1,1.7,16.7*,-2.5,-2.9,0.3,5.8,16.6,
COC[C@@H](OC(C)=O)[C@H]1OCc2ccccc2[C@@H]1/C=C/c1ccccc1,.,-2.5,.,.,.,.,.,
COC(=O)N1C[C@H](OC)[C@H]2C[C@@H]1c1ccccc1O2,.,-6.3,.,-0.5,.,.,.,
Cc1ccc(-c2c(C#N)c(N)n(-c3ccc(Cl)cc3)c(=O)c2C#N)cc1,.,37.8*,.,2.1,.,18.3,29.3*,RORg DNA counter=>40
COc1ccc(Cn2cc(COC(=O)Nc3ccc(F)cc3)nn2)cc1,.,-1.8,.,.,.,.,.,
Cc1ccccc1OCC(=O)Nc1cccc2nsnc12,-1.1,105.0*,-16.4,1.6,-15.1,-3.5,54.6*,RORg DNA counter=i
Cc1cc(C)c(-c2csc(NC(=O)C3=COCCO3)n2)cc1C,3.7,19.1*,2.6,-1.8,-6.4,-18.5,6.3,
COC(=O)C1=C(C)N(C)C(=NCc2ccc3c(c2)OCO3)NC1c1ccc(F)cc1 (configuration not stated),.,2.3,.,-0.6,.,.,.,
COc1ccc(CNc2ncnc3cc(Cl)ccc23)cc1OC,.,-5.3,-3.1,-0.9,-15.6,18.8,.,
CC(C)[C@H](NS(=O)(=O)c1ccc(F)cc1F)C(=O)N1CCC[C@H]1C(=O)NCCc1ccccc1Cl,.,0.6,.,-1.9,.,.,.,

# Screening data: PubChem BioAssay, several laboratories
